# Reference: ChEMBL document CHEMBL1144886, “Structure-based design, synthesis, and antimicrobial activity of indazole-derived SAH/MTA nucleosidase inhibitors” (J Med Chem, 2003)
# Key:
# Streptococcus pneumoniae = experiment: Minimum inhibitory concentration against Streptococcus pneumoniae; assay type: functional
# Neisseria meningitidis = experiment: Minimum inhibitory concentration against Neisseria meningitidis; assay type: functional
# [1] = molecular target: 5'-methylthioadenosine/S-adenosylhomocysteine nucleosidase (Escherichia coli O157:H7, UniProt P0AF14); experiment: Inhibition of Escherichia coli S-adenosyl homocysteine/methylthioadenosine nucleosidase (MTA/SAH nucleosidase)
# Summary of the method: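 Recombinant His-tagged E. coli enzyme (IPTG-induced in E. coli, IMAC-purified), 50 pM, incubated 10 min at room temperature with 2.5 μM MTA and inhibitor at 0.005–100 μM; 200 μL final volume. Reaction stopped with TFA. Remaining MTA quantified by RP-HPLC (C8) peak integration, and turnover plotted for IC50. Ki derived using Km 1.0 μM for MTA.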
# Streptococcus pyogenes = experiment: Minimum inhibitory concentration against Streptococcus pyogenes; assay type: functional
# Chain of 5'-methylthioadenosine/S-adenosylhomocysteine nucleosidase (P0AF14 whole entry): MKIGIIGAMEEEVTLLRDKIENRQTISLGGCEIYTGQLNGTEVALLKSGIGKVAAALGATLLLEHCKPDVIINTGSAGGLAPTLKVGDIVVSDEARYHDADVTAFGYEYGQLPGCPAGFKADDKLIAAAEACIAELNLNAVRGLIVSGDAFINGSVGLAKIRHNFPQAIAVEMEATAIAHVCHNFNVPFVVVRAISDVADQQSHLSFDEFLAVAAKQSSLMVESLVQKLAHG
SMILES,MIC (Streptococcus pneumoniae) [µM],MIC (Neisseria meningitidis) [µM],Ki [1] [nM],MIC (Streptococcus pyogenes) [µM]
CC(C)CNc1cc(NS(=O)(=O)c2cccc(-c3ccc(Cl)cc3)c2)cc2c(Cl)[nH]nc12,2.5,2.5,12.5,1.25
CN(C)c1cccc2c(S(=O)(=O)Nc3ccc4[nH]nc(Cl)c4c3)cccc12,–,–,22000,–
CC(C)CNc1cc(NS(=O)(=O)c2cccc(-c3ccccc3)c2)cc2c(Cl)[nH]nc12,–,2.5,94,> 20
CC(C)(C)CCNc1cc(NS(=O)(=O)c2ccc(Cl)cc2)cc2c(Cl)[nH]nc12,–,–,6500,–
Cc1n[nH]c2c(NCC(C)C)cc(NS(=O)(=O)c3cccc(-c4ccncc4)c3)cc12,–,–,240,–
CN(C)c1cccc2c(S(=O)(=O)Nc3ccc4[nH]ncc4c3)cccc12,–,–,2800,–
Cc1cc(-c2cccc(S(=O)(=O)Nc3cc(NCC(C)C)c4n[nH]c(Cl)c4c3)c2)ccn1,–,–,28.5,–
Cc1cccc(-c2cccc(S(=O)(=O)Nc3cc(NCC(C)C)c4[nH]nc(C)c4c3)c2)c1,–,20,100,> 20
CC(C)CNc1cc(NS(=O)(=O)c2cccc(-c3cccc(C(F)(F)F)c3)c2)cc2c(Cl)[nH]nc12,–,–,11,–
CC(C)CNc1cc(NS(=O)(=O)c2cccc(-c3ccc(F)c(F)c3)c2)cc2c(Cl)[nH]nc12,–,–,8.1,–
O=S(=O)(Nc1cc(NCCc2ccccc2)c2[nH]nc(Cl)c2c1)c1ccc(Cl)cc1,–,–,2300,–
Cc1n[nH]c2c(NCC(C)C)cc(NS(=O)(=O)c3cccc(-c4cccc(C(F)(F)F)c4)c3)cc12,–,20,20,> 20
O=S(=O)(Nc1cc(NCC2CC2)c2[nH]nc(Cl)c2c1)c1ccc(Cl)cc1,–,–,500,–
O=S(=O)(Nc1cc(NCc2ccccc2)c2[nH]nc(Cl)c2c1)c1ccc(Cl)cc1,–,–,1800,–
Cc1cc(-c2cccc(S(=O)(=O)Nc3cc(NCC(C)C)c4n[nH]c(Cl)c4c3)c2)ccc1Cl,7.5,7.5,3.9,7.5
Cc1nccc(-c2cccc(S(=O)(=O)Nc3cc(NCC(C)C)c4n[nH]c(Cl)c4c3)c2)n1,–,–,36,–
CSc1cccc(-c2cccc(S(=O)(=O)Nc3cc(NCC(C)C)c4[nH]nc(Cl)c4c3)c2)c1,–,–,17,–
CC(C)CCNc1cc(NS(=O)(=O)c2ccc(Cl)cc2)cc2c(Cl)[nH]nc12,–,–,4900,–
CN(C)c1cccc2c(S(=O)(=O)Nc3ccc4c[nH]nc4c3)cccc12,–,–,1000,–
CC(C)CNc1cc(NS(=O)(=O)c2cccc(-c3ccc(Cl)c(Cl)c3)c2)cc2c(Cl)[nH]nc12,7.5,1.88,1.6,7.5

SMILES,MIC (Streptococcus pneumoniae) [µM],MIC (Neisseria meningitidis) [µM],Ki [1] [nM],MIC (Streptococcus pyogenes) [µM]
CC(C)(C)CNc1cc(NS(=O)(=O)c2ccc(Cl)cc2)cc2c(Cl)[nH]nc12,–,–,1200,–
CCc1cccc(-c2cccc(S(=O)(=O)Nc3cc(NCC(C)C)c4[nH]nc(C)c4c3)c2)c1,–,–,125,–
CC(C)CNc1cc(NS(=O)(=O)c2cccc(-c3ccncc3)c2)cc2c(Cl)[nH]nc12,–,10,52,> 20
CC(C)CNc1cc(NS(=O)(=O)c2cccc(-c3cnc4ccccc4c3)c2)cc2c(Cl)[nH]nc12,–,–,10.8,–
CC(C)CNc1cc(NS(=O)(=O)c2cccc(-c3ccc(C(F)(F)F)cc3)c2)cc2c(Cl)[nH]nc12,–,5,13,> 20
CCNc1cc(NS(=O)(=O)c2ccc(Cl)cc2)cc2c(Cl)[nH]nc12,–,–,2700,–
Cc1n[nH]c2ccc(NS(=O)(=O)c3cccc4c(N(C)C)cccc34)cc12,–,–,64000,–
Cc1n[nH]c2c(NCC(C)C)cc(NS(=O)(=O)c3cccc(-c4ccccc4)c3)cc12,–,–,498,–
CC(C)CNc1cc(NS(=O)(=O)c2ccc(Cl)cc2)cc2c(Cl)[nH]nc12,–,5,760,> 20
Cc1cccc(-c2cccc(S(=O)(=O)Nc3cc(NCC(C)C)c4n[nH]c(Cl)c4c3)c2)c1,–,–,36,–
CC(C)=CCNc1cc(NS(=O)(=O)c2ccc(Cl)cc2)cc2c(Cl)[nH]nc12,–,–,2200,–
CC(=O)Nc1cc(NS(=O)(=O)c2ccc(Cl)cc2)cc2c(Cl)[nH]nc12,5,5,11000,7.5
O=S(=O)(Nc1ccc2[nH]ncc2c1)c1ccc(Cl)cc1,–,–,27000,–
Cc1n[nH]c2ccc(NS(=O)(=O)c3ccc(Cl)cc3)cc12,–,–,4000,–
O=S(=O)(Nc1ccc2c[nH]nc2c1)c1ccc(Cl)cc1,–,–,17000,–
CC(C)CNc1cc(NS(=O)(=O)c2cccc(-c3cccc(CCO)c3)c2)cc2c(Cl)[nH]nc12,–,–,25,–
O=S(=O)(Nc1ccc2[nH]nc(Cl)c2c1)c1ccc(Cl)cc1,–,–,5200,–
Cc1cc(-c2cccc(S(=O)(=O)Nc3cc(NCC(C)C)c4n[nH]c(Cl)c4c3)c2)ccc1F,–,–,14.6,–
Cc1nccc(-c2cccc(S(=O)(=O)Nc3cc(NCC(C)C)c4[nH]nc(C)c4c3)c2)n1,–,–,191,–
CC(C)CNc1cc(NS(=O)(=O)c2cccc(-c3ccc(F)c(Cl)c3)c2)cc2c(Cl)[nH]nc12,3.75,1.88,3.4,3.75
